Experimental data taken from ChEMBL document CHEMBL1156136, “Hypoxia-activated prodrugs: substituent effects on the properties of nitro seco-1,2,9,9a-tetrahydrocyclopropa[c]benz[e]indol-4-one (nitroCBI) prodrugs of DNA minor groove alkylating agents” (J Med Chem, 2009).
Active and inactive are the calls of the source. The rule behind the calls is not given here.

Experiments:
SiHa [1] = test: Antitumor activity against human SiHa tumor bearing mouse assessed as cell kill at 42 umol/kg, iv; type: functional
In short: (§1)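 SiHa xenografts grown subcutaneously (10⁷ cultured cells) in female homozygous nude CD1-Foxn1nu/nu mice, randomised at mean tumour diameter 8-10 mm. Single iv tail-vein dose, 42 μmol/kg, in 5% DMSO/20% PEG-400/75% lactate buffer pH 4.0. Given alone or 5 min after 15 Gy irradiation. Tumours excised 18 h later, enzymatically dissociated, clonogenic survivors per gram counted. Groups of 3-5 mice; ANOVA with Holm-Sidak on log data.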

SK-OV-3 [2] = test: Hypoxic cytotoxicity ratio, IC50 for human SKOV3 cells in oxic condition to IC50 for human SKOV3 cells in hypoxic condition; type: functional
In short: (§2)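 Log-phase monolayers exposed to drug for 4 h under aerobic (20% O2) or anoxic (<20 ppm O2) conditions, then sulforhodamine B staining 5 days later. IC50 interpolated as concentration lowering cell density to 50% of same-plate controls. HCR = IC50(oxic)/IC50(hypoxic), mean of intraexperiment ratios. A549 P450R line is a stable transfectant with 9-fold higher cytochrome c reduction rate than parent.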

[3] = Cytotoxicity against human H1299 cells in hypoxic condition after 4 hrs by sulforhodamine B assay; type: functional, cell-based; conditions: NCI-H1299, 4 h; in short: as §2
Mus musculus = test: Toxicity in mouse at 100 umol/kg, ip; type: organism-based; conditions: in vivo
PC-3 [4] = test: Hypoxic cytotoxicity ratio, IC50 for human PC3 cells in oxic condition to IC50 for human PC3 cells in hypoxic condition; type: functional; in short: as §2
SK-OV-3 [5] = test: Cytotoxicity against human SKOV3 cells in oxic condition after 4 hrs by sulforhodamine B assay; type: functional, cell-based; conditions: SK-OV-3, 4 h; in short: as §2
A-375 [6] = test: Cytotoxicity against human A375 cells in hypoxic condition after 4 hrs by sulforhodamine B assay; type: functional, cell-based; conditions: A-375, 4 h; in short: as §2
HT-29 [7] = test: Cytotoxicity against human HT-29 cells assessed as surviving fraction in oxic condition at 30 uM by clonogenic assay; type: functional
In short: (§3)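 Clonogenic assay on single-cell suspensions from dissociated HT29 spheroids, about 1 × 10⁶ cells/mL. Drug exposure 4 h at 37 °C under 5% CO2 in O2 or in N2. Colonies grown 14 days, methylene blue stained, >50 cells counted. Surviving fraction = PE(treated)/PE(control); C10 is the concentration giving 10% survival, from the fitted curve.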

SK-OV-3 [8] = test: Cytotoxicity against human SKOV3 cells in hypoxic condition after 4 hrs by sulforhodamine B assay; type: functional, cell-based; conditions: SK-OV-3, 4 h; in short: as §2
A549 [9] = test: Cytotoxicity against human A549 cells overexpressing human NADPH/cytochrome P450 oxidoreductase in hypoxic condition after 4 hrs by sulforhodamine B assay; type: functional, cell-based; conditions: A549, 4 h; in short: as §2
A-375 [10] = test: Cytotoxicity against human A375 cells in oxic condition after 4 hrs by sulforhodamine B assay; type: functional, cell-based; conditions: A-375, 4 h; in short: as §2
NCI-H460 [11] = test: Cytotoxicity against human H460 cells in oxic condition after 4 hrs by sulforhodamine B assay; type: functional, cell-based; conditions: NCI-H460, 4 h; in short: as §2
HCT-116 [12] = test: Cytotoxicity against human HCT116 cells in oxic condition after 4 hrs by sulforhodamine B assay; type: functional, cell-based; conditions: HCT-116, 4 h; in short: as §2
PC-3 [13] = test: Cytotoxicity against human PC3 cells in hypoxic condition after 4 hrs by sulforhodamine B assay; type: functional, cell-based; conditions: PC-3, 4 h; in short: as §2
SiHa [14] = test: Hypoxic cytotoxicity ratio, IC50 for human SiHa cells in oxic condition to IC50 for human SiHa cells in hypoxic condition; type: functional; in short: as §2
NCI-H460 [15] = test: Cytotoxicity against human H460 cells in hypoxic condition after 4 hrs by sulforhodamine B assay; type: functional, cell-based; conditions: NCI-H460, 4 h; in short: as §2
SiHa [16] = test: Cytotoxicity against human SiHa cells in hypoxic condition after 4 hrs by sulforhodamine B assay; type: functional, cell-based; in short: as §2
A549 [17] = test: Hypoxic cytotoxicity ratio, IC50 for human A549 cells in oxic condition to IC50 for human A549 cells in hypoxic condition; type: functional; in short: as §2
C-33-A [18] = test: Cytotoxicity against human C33A cells in oxic condition after 4 hrs by sulforhodamine B assay; type: functional, cell-based; in short: as §2
HT-29 [19] = test: Cytotoxicity against human HT-29 cells in hypoxic condition after 4 hrs by sulforhodamine B assay; type: functional, cell-based; conditions: HT-29, 4 h; in short: as §2
A549 [20] = test: Cytotoxicity against human A549 cells in oxic condition after 4 hrs by sulforhodamine B assay; type: functional, cell-based; conditions: A549, 4 h; in short: as §2
PC-3 [21] = test: Cytotoxicity against human PC3 cells in oxic condition after 4 hrs by sulforhodamine B assay; type: functional, cell-based; conditions: PC-3, 4 h; in short: as §2
HCT-116 [22] = test: Hypoxic cytotoxicity ratio, IC50 for human HCT116 cells in oxic condition to IC50 for human HCT116 cells in hypoxic condition; type: functional; in short: as §2
HT-29 [23] = test: Hypoxic cytotoxicity ratio, IC50 for human HT-29 cells in oxic condition to IC50 for human HT-29 cells in hypoxic condition by clonogenic assay; type: functional
C-33-A [24] = test: Cytotoxicity against human C33A cells in hypoxic condition after 4 hrs by sulforhodamine B assay; type: functional, cell-based; in short: as §2
SiHa [25] = test: Cytotoxicity against human SiHa cells in oxic condition after 4 hrs by sulforhodamine B assay; type: functional, cell-based; in short: as §2
NCI-H460 [26] = test: Hypoxic cytotoxicity ratio, IC50 for human H460 cells in oxic condition to IC50 for human H460 cells in hypoxic condition; type: functional; in short: as §2
A-375 [27] = test: Hypoxic cytotoxicity ratio, IC50 for human A375 cells in oxic condition to IC50 for human A375 cells in hypoxic condition; type: functional; in short: as §2
A549 [28] = test: Hypoxic cytotoxicity ratio, IC50 for oxic condition to IC50 for hypoxic condition in human A549 cells overexpressing human NADPH/cytochrome P450 oxidoreductase; type: functional; in short: as §2
HT-29 [29] = test: Cytotoxicity against human HT-29 cells in oxic condition after 4 hrs by sulforhodamine B assay; type: functional, cell-based; conditions: HT-29, 4 h; in short: as §2
A549 [30] = test: Cytotoxicity against human A549 cells in hypoxic condition after 4 hrs by sulforhodamine B assay; type: functional, cell-based; conditions: A549, 4 h; in short: as §2
A549 [31] = test: Cytotoxicity against human A549 cells overexpressing human NADPH/cytochrome P450 oxidoreductase in oxic condition after 4 hrs by sulforhodamine B assay; type: functional, cell-based; conditions: A549, 4 h; in short: as §2
C-33-A [32] = test: Hypoxic cytotoxicity ratio, IC50 for human C33A cells in oxic condition to IC50 for human C33A cells in hypoxic condition; type: functional; in short: as §2
HCT-116 [33] = test: Cytotoxicity against human HCT116 cells in hypoxic condition after 4 hrs by sulforhodamine B assay; type: functional, cell-based; conditions: HCT-116, 4 h; in short: as §2
[34] = Cytotoxicity against human H1299 cells in oxic condition after 4 hrs by sulforhodamine B assay; type: functional, cell-based; conditions: NCI-H1299, 4 h; in short: as §2
HT-29 [35] = test: Hypoxic cytotoxicity ratio, IC50 for human HT-29 cells in oxic condition to IC50 for human HT-29 cells in hypoxic condition; type: functional; in short: as §2
HT-29 [36] = test: Cytotoxicity against human HT-29 cells assessed as cell kill in hypoxic condition by clonogenic assay; type: functional; in short: as §3
SiHa [37] = test: Antitumor activity against human SiHa tumor bearing mouse assessed as log reduction of cell kill at 42 umol/kg, iv irradiated 5 mins before 15 Gy dose by cologenic assay; type: functional; in short: as §1
[38] = Hypoxic cytotoxicity ratio, IC50 for human H1299 cells in oxic condition to IC50 for human H1299 cells in hypoxic condition; type: functional, NCI-H1299; in short: as §2

CN(C)CCOc1ccc2[nH]c(C(=O)N3CC(CCl)c4c3cc([N+](=O)[O-])c3cc(S(N)(=O)=O)ccc43)cc2c1 (configuration not stated)
Activity (SiHa [1]): inactive
Ratio IC50 (SK-OV-3 [2]): 275
IC50 [3]: 110 nM
Activity (Mus musculus): Non-toxic
Ratio IC50 (PC-3 [4]): 180
IC50 (SK-OV-3 [5]): 6900 nM
IC50 (A-375 [6]): 150 nM
Activity (HT-29 [7]): >10%
IC50 (SK-OV-3 [8]): 0.028 nM
IC50 (A549 [9]): 6 nM
IC50 (A-375 [10]): 2900 nM
IC50 (NCI-H460 [11]): 3800 nM
IC50 (HCT-116 [12]): 1700 nM
IC50 (PC-3 [13]): 37 nM
Ratio IC50 (SiHa [14]): 71
IC50 (NCI-H460 [15]): 110 nM
IC50 (SiHa [16]): 34 nM
Ratio IC50 (A549 [17]): 30
IC50 (C-33-A [18]): 500 nM
IC50 (HT-29 [19]): 0.018 nM
IC50 (A549 [20]): 950 nM
IC50 (PC-3 [21]): 2900 nM
Ratio IC50 (HCT-116 [22]): 110
Ratio IC50 (HT-29 [23]): 125
IC50 (C-33-A [24]): 3 nM
IC50 (SiHa [25]): 1700 nM
Ratio IC50 (NCI-H460 [26]): 36
Ratio IC50 (A-375 [27]): 19
Ratio IC50 (A549 [28]): 140
IC50 (HT-29 [29]): 4600 nM
IC50 (A549 [30]): 35 nM
IC50 (A549 [31]): 860 nM
Ratio IC50 (C-33-A [32]): 240
IC50 (HCT-116 [33]): 15 nM
IC50 [34]: 6300 nM
Ratio IC50 (HT-29 [35]): 330
C10 (HT-29 [36]): 0.4 µM
Activity (SiHa [37]): 2.7
Ratio IC50 [38]: 180

COc1cc2cc(C(=O)N3CC(CCl)c4c3cc(N)c3cc(C#N)ccc43)[nH]c2c(OC)c1OC (configuration not stated)
Ratio IC50 (SK-OV-3 [2]): 1.3
IC50 (SK-OV-3 [5]): 10000 nM
IC50 (SK-OV-3 [8]): 9 nM
IC50 (HT-29 [19]): 11 nM
IC50 (HT-29 [29]): 15000 nM
Ratio IC50 (HT-29 [35]): 1.9

COc1cc2cc(C(=O)N3CC(CCl)c4c3cc([N+](=O)[O-])c3cc(C(N)=O)ccc43)[nH]c2c(OC)c1OC (configuration not stated)
Ratio IC50 (SK-OV-3 [2]): 6.1
IC50 (SK-OV-3 [5]): 5800 nM
IC50 (SK-OV-3 [8]): 1.6 nM
IC50 (HT-29 [19]): 3.6 nM
IC50 (HT-29 [29]): 7900 nM
Ratio IC50 (HT-29 [35]): 2.8

COc1cc2cc(C(=O)N3CC(CCl)c4c3cc(N)c3ccccc43)[nH]c2c(OC)c1OC (configuration not stated)
Ratio IC50 (SK-OV-3 [2]): 1
IC50 (SK-OV-3 [5]): 1300 nM
IC50 (SK-OV-3 [8]): 1.7 nM
IC50 (HT-29 [19]): 2.5 nM
IC50 (HT-29 [29]): 860 nM
Ratio IC50 (HT-29 [35]): 0.76
